Reference: ChEMBL document CHEMBL4689842, “EUbOPEN Chemogenomics Library wave 1” (2021)

Test system: U2OS
Experiment: Multiplex assay against U2OS
Format: toxicity, cell-based
Details: human
Outline: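 Live cells were stained at seeding with Hoechst33342, BioTracker Green Microtubule Cytoskeleton Dye, MitoTracker Red and Annexin V Alexa Fluor 680. Following compound addition, they were imaged on a CQ1 microscope at 37°C and 5% CO2 and gated by CellPathfinder machine learning into Hoechst high-intensity objects or normal cells, with normal cells split into healthy, pyknosed or fragmented nuclei and pyknosed cells into mitotic or apoptotic. Tubulin, mitochondrial-mass and membrane-permeability phenotypes are per cents of healthy-nucleus cells.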

[1] = 12 h, 1 µM, compound concentration 1 uM, replicate 1
[2] = 12 h, 1 µM, compound concentration 1 uM, replicate 2
[3] = 12 h, 10 µM, compound concentration 10 uM, replicate 1
[4] = 12 h, 10 µM, compound concentration 10 uM, replicate 2
[5] = 24 h, 1 µM, compound concentration 1 uM, replicate 1
[6] = 24 h, 1 µM, compound concentration 1 uM, replicate 2
[7] = 24 h, 10 µM, compound concentration 10 uM, replicate 1
[8] = 24 h, 10 µM, compound concentration 10 uM, replicate 2
[9] = 48 h, 1 µM, compound concentration 1 uM, replicate 1
[10] = 48 h, 1 µM, compound concentration 1 uM, replicate 2
[11] = 48 h, 10 µM, compound concentration 10 uM, replicate 1
[12] = 48 h, 10 µM, compound concentration 10 uM, replicate 2

With `COc1ccc(NS(=O)(=O)c2sc3ccc(Cl)cc3c2C)cc1N1CCNCC1.Cl` the “Population Apoptotic (%)” value [1] was 57%, the “Population Fragmented Nuclei (%)” value [1] was 12% and the “Population Healthy Nuclei (%)” value [1] was 74%. The “Population Hoechst High Intensity Objects (%)” value [1] was 6%, the “Population Membrane Permeable-Phenotype (%)” value [1] was 6% and the “Population Mitochondria Different-Phenotype (%)” value [1] was 11%. The “Population Mitotic Cells (%)” value [1] was 42%, the “Population Normal (%)” value [1] was 93% and the “Population Pyknosed Nuclei (%)” value [1] was 12%. For the same molecule, the “Population Tubulin-Different-Phenotype (%)” value [1] was 10%, the “Total Cell Count” value [1] was 172 and the “Population Apoptotic (%)” value [2] was 28%. The “Population Fragmented Nuclei (%)” value [2] was 13%, the “Population Healthy Nuclei (%)” value [2] was 69% and the “Population Hoechst High Intensity Objects (%)” value [2] was 12%. The “Population Membrane Permeable-Phenotype (%)” value [2] was 0%, the “Population Mitochondria Different-Phenotype (%)” value [2] was 26% and the “Population Mitotic Cells (%)” value [2] was 71%. For the same molecule, the “Population Normal (%)” value [2] was 87%, the “Population Pyknosed Nuclei (%)” value [2] was 16% and the “Total Cell Count” value [2] was 69. The “Population Apoptotic (%)” value [3] was 43%, the “Population Fragmented Nuclei (%)” value [3] was 12% and the “Population Healthy Nuclei (%)” value [3] was 57%. For the same molecule, the “Population Hoechst High Intensity Objects (%)” value [3] was 5%, the “Population Membrane Permeable-Phenotype (%)” value [3] was 29% and the “Population Mitochondria Different-Phenotype (%)” value [3] was 97%. For the same molecule, the “Population Mitotic Cells (%)” value [3] was 56%, the “Population Normal (%)” value [3] was 94% and the “Population Pyknosed Nuclei (%)” value [3] was 30%. For the same molecule, the “Population Tubulin-Different-Phenotype (%)” value [3] was 97%, the “Total Cell Count” value [3] was 162 and the “Population Apoptotic (%)” value [4] was 61%. For the same molecule, the “Population Fragmented Nuclei (%)” value [4] was 14%, the “Population Healthy Nuclei (%)” value [4] was 56% and the “Population Hoechst High Intensity Objects (%)” value [4] was 4%. The “Population Membrane Permeable-Phenotype (%)” value [4] was 25%, the “Population Mitochondria Different-Phenotype (%)” value [4] was 100% and the “Population Mitotic Cells (%)” value [4] was 38%. For the same molecule, the “Population Normal (%)” value [4] was 95%, the “Population Pyknosed Nuclei (%)” value [4] was 29% and the “Population Tubulin-Different-Phenotype (%)” value [4] was 94%. The “Total Cell Count” value [4] was 49, the “Population Apoptotic (%)” value [5] was 52% and the “Population Healthy Nuclei (%)” value [5] was 76%. The “Population Hoechst High Intensity Objects (%)” value [5] was 5%, the “Population Membrane Permeable-Phenotype (%)” value [5] was 3% and the “Population Mitochondria Different-Phenotype (%)” value [5] was 10%. For the same molecule, the “Population Mitotic Cells (%)” value [5] was 48%, the “Population Normal (%)” value [5] was 95% and the “Population Pyknosed Nuclei (%)” value [5] was 13%. The “Population Tubulin-Different-Phenotype (%)” value [5] was 6%, the “Total Cell Count” value [5] was 174 and the “Population Apoptotic (%)” value [6] was 33%. The “Population Fragmented Nuclei (%)” value [6] was 10%, the “Population Healthy Nuclei (%)” value [6] was 77% and the “Population Hoechst High Intensity Objects (%)” value [6] was 3%. The “Population Membrane Permeable-Phenotype (%)” value [6] was 5%, the “Population Mitochondria Different-Phenotype (%)” value [6] was 13% and the “Population Mitotic Cells (%)” value [6] was 66%. The “Population Normal (%)” value [6] was 96%, the “Population Pyknosed Nuclei (%)” value [6] was 12% and the “Population Tubulin-Different-Phenotype (%)” value [6] was 5%. The “Total Cell Count” value [6] was 67, the “Population Apoptotic (%)” value [7] was 61% and the “Population Fragmented Nuclei (%)” value [7] was 17%. The “Population Healthy Nuclei (%)” value [7] was 51%, the “Population Hoechst High Intensity Objects (%)” value [7] was 7% and the “Population Membrane Permeable-Phenotype (%)” value [7] was 35%. For the same molecule, the “Population Mitochondria Different-Phenotype (%)” value [7] was 98%, the “Population Mitotic Cells (%)” value [7] was 38% and the “Population Normal (%)” value [7] was 92%. The “Population Pyknosed Nuclei (%)” value [7] was 31%, the “Population Tubulin-Different-Phenotype (%)” value [7] was 95% and the “Total Cell Count” value [7] was 200. For the same molecule, the “Population Apoptotic (%)” value [8] was 68%, the “Population Fragmented Nuclei (%)” value [8] was 16% and the “Population Healthy Nuclei (%)” value [8] was 47%. For the same molecule, the “Population Hoechst High Intensity Objects (%)” value [8] was 2%, the “Population Membrane Permeable-Phenotype (%)” value [8] was 55% and the “Population Mitochondria Different-Phenotype (%)” value [8] was 97%. For the same molecule, the “Population Mitotic Cells (%)” value [8] was 32%, the “Population Normal (%)” value [8] was 97% and the “Population Pyknosed Nuclei (%)” value [8] was 35%. For the same molecule, the “Population Tubulin-Different-Phenotype (%)” value [8] was 91%, the “Total Cell Count” value [8] was 51 and the “Population Apoptotic (%)” value [9] was 36%. For the same molecule, the “Population Fragmented Nuclei (%)” value [9] was 8%, the “Population Healthy Nuclei (%)” value [9] was 82% and the “Population Hoechst High Intensity Objects (%)” value [9] was 3%. For the same molecule, the “Population Membrane Permeable-Phenotype (%)” value [9] was 3%, the “Population Mitochondria Different-Phenotype (%)” value [9] was 8% and the “Population Mitotic Cells (%)” value [9] was 64%. The “Population Pyknosed Nuclei (%)” value [9] was 9%, the “Population Tubulin-Different-Phenotype (%)” value [9] was 6% and the “Total Cell Count” value [9] was 178. For the same molecule, the “Population Apoptotic (%)” value [10] was 22%, the “Population Fragmented Nuclei (%)” value [10] was 13% and the “Population Healthy Nuclei (%)” value [10] was 73%. The “Population Hoechst High Intensity Objects (%)” value [10] was 4%, the “Population Membrane Permeable-Phenotype (%)” value [10] was 7% and the “Population Mitochondria Different-Phenotype (%)” value [10] was 20%. For the same molecule, the “Population Mitotic Cells (%)” value [10] was 77%, the “Population Normal (%)” value [10] was 96% and the “Population Pyknosed Nuclei (%)” value [10] was 12%. The “Population Tubulin-Different-Phenotype (%)” value [10] was 11%, the “Total Cell Count” value [10] was 73 and the “Population Apoptotic (%)” value [11] was 73%. For the same molecule, the “Population Fragmented Nuclei (%)” value [11] was 20%, the “Population Healthy Nuclei (%)” value [11] was 37% and the “Population Hoechst High Intensity Objects (%)” value [11] was 12%. The “Population Membrane Permeable-Phenotype (%)” value [11] was 46%, the “Population Mitochondria Different-Phenotype (%)” value [11] was 94% and the “Population Mitotic Cells (%)” value [11] was 26%. For the same molecule, the “Population Normal (%)” value [11] was 87%, the “Population Pyknosed Nuclei (%)” value [11] was 41% and the “Population Tubulin-Different-Phenotype (%)” value [11] was 98%. The “Total Cell Count” value [11] was 281, the “Population Apoptotic (%)” value [12] was 68% and the “Population Fragmented Nuclei (%)” value [12] was 17%. The “Population Healthy Nuclei (%)” value [12] was 56%, the “Population Hoechst High Intensity Objects (%)” value [12] was 6% and the “Population Membrane Permeable-Phenotype (%)” value [12] was 56%. The “Population Mitochondria Different-Phenotype (%)” value [12] was 93%, the “Population Mitotic Cells (%)” value [12] was 31% and the “Population Normal (%)” value [12] was 93%. For the same molecule, the “Population Pyknosed Nuclei (%)” value [12] was 26%, the “Population Tubulin-Different-Phenotype (%)” value [12] was 82% and the “Total Cell Count” value [12] was 75.
